Data: ChEMBL document CHEMBL1817558, “Design, synthesis and antimicrobial activity of chiral 2-(substituted-hydroxyl)-3-(benzo[d]oxazol-5-yl)propanoic acid derivatives” (2011)
≈ marks a conversion by molar mass, not a printed value.

Assays:
Assay type in all cases: functional
Escherichia coli = assay: Antibacterial activity against Escherichia coli ATCC 11303 after 24 hrs by NCCLS M7-A6 broth dilution method; conditions: ATCC 11303, 24 h
How it was run: (§1)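 Broth microdilution MIC per NCCLS. The 4 mg/mL DMSO stock was diluted in Mueller-Hinton broth with inoculum at 10^5 CFU/mL. Twofold serial dilutions gave final concentrations of 200 to 0.39 µg/mL. Incubation was 24 h at 37 °C, and cultures were streaked on plates to check clarity. MIC was the lowest concentration giving a clear well. Controls were medium-only and DMSO-only inoculated broth.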

Staphylococcus aureus [1] = assay: Antibacterial activity against Staphylococcus aureus ATCC 10832 after 24 hrs by NCCLS M7-A6 broth dilution method; conditions: ATCC 10832, 24 h
How it was run: (§2)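 96-well microtitre broth dilution in Mueller-Hinton broth, inoculum 10^5 CFU/mL. Compounds dissolved in DMSO at 4 mg/mL, then twofold serial dilution giving final 200 down to 0.39 µg/mL. Incubated 24 h at 37 °C. Cultures streaked on plates to check clarity; MIC taken as lowest concentration leaving the well clear. DMSO-only solvent control run at matching dilutions.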

Staphylococcus aureus [2] = assay: Antibacterial activity against methicillin-resistant Staphylococcus aureus ATCC 700699 after 24 hrs by NCCLS M7-A6 broth dilution method; conditions: ATCC 700699, 24 h; how it was run: as §2
Bacillus subtilis = assay: Antibacterial activity against Bacillus subtilis ATCC 33712 after 24 hrs by NCCLS M7-A6 broth dilution method; conditions: ATCC 33712, 24 h; how it was run: as §1
Candida albicans = assay: microbe, parasite or virus in culture; conditions: ATCC 10231, 24 h

SMILES | MIC (Escherichia coli) [µg/mL] | MIC (Staphylococcus aureus [1]) [µg/mL] | MIC (Staphylococcus aureus [2]) [µg/mL] | MIC (Bacillus subtilis) [µg/mL] | MIC (Candida albicans) [µg/mL]
Cc1oc(-c2ccccc2)nc1CCCc1nc2cc(C[C@H](Oc3ccc(Cl)cc3)C(=O)O)ccc2o1 | 25 (≈ 48.4 µM) | 6.25 (≈ 12.1 µM) | 6.25 (≈ 12.1 µM) | 12.5 (≈ 24.2 µM) | > 200
Cc1oc(-c2ccccc2)nc1CCCc1nc2cc(C[C@H](Oc3ccccc3)C(=O)O)ccc2o1 | 100 (≈ 207 µM) | 25 (≈ 51.8 µM) | 25 (≈ 51.8 µM) | 25 (≈ 51.8 µM) | > 200
Cc1oc(-c2ccccc2)nc1CCCc1nc2cc(C[C@H](Oc3cccnc3)C(=O)O)ccc2o1 | > 200 | 200 (≈ 414 µM) | 200 (≈ 414 µM) | > 200 | > 200
Cc1oc(-c2ccccc2)nc1CCCc1nc2cc(C[C@H](Oc3cccc4ncccc34)C(=O)O)ccc2o1 | 200 (≈ 375 µM) | 25 (≈ 46.9 µM) | 25 (≈ 46.9 µM) | 50 (≈ 93.7 µM) | > 200
Cc1oc(-c2ccccc2)nc1CCCc1nc2cc(C[C@H](Oc3ccc(F)cc3)C(=O)O)ccc2o1 | 50 (≈ 99.9 µM) | 12.5 (≈ 25 µM) | 12.5 (≈ 25 µM) | 25 (≈ 49.9 µM) | > 200
Cc1oc(-c2ccccc2)nc1CCCc1nc2cc(C[C@H](Oc3cccc(F)c3)C(=O)O)ccc2o1 | 50 (≈ 99.9 µM) | 12.5 (≈ 25 µM) | 12.5 (≈ 25 µM) | 25 (≈ 49.9 µM) | > 200
Cc1oc(-c2ccccc2)nc1CCCc1nc2cc(C[C@H](Oc3cc(F)c(F)c(F)c3)C(=O)O)ccc2o1 | 25 (≈ 46.6 µM) | 12.5 (≈ 23.3 µM) | 6.25 (≈ 11.6 µM) | 6.25 (≈ 11.6 µM) | > 200
Cc1oc(-c2ccccc2)nc1CCCc1nc2cc(C[C@H](Oc3ccc(Br)cc3)C(=O)O)ccc2o1 | 12.5 (≈ 22.3 µM) | 3.12 (≈ 5.56 µM) | 3.12 (≈ 5.56 µM) | 6.25 (≈ 11.1 µM) | > 200
Cc1oc(-c2ccccc2)nc1CCCc1nc2cc(C[C@H](Oc3ccccc3Br)C(=O)O)ccc2o1 | 50 (≈ 89.1 µM) | 25 (≈ 44.5 µM) | 25 (≈ 44.5 µM) | 50 (≈ 89.1 µM) | > 200
Cc1oc(-c2ccccc2)nc1CCCc1nc2cc(C[C@H](Oc3ccc(Cl)cc3Cl)C(=O)O)ccc2o1 | 6.25 (≈ 11.3 µM) | 3.12 (≈ 5.66 µM) | 1.56 (≈ 2.83 µM) | 3.12 (≈ 5.66 µM) | > 200
Cc1oc(-c2ccccc2)nc1CCCc1nc2cc(C[C@H](Oc3cccc(I)c3)C(=O)O)ccc2o1 | 25 (≈ 41.1 µM) | 3.12 (≈ 5.13 µM) | 1.56 (≈ 2.56 µM) | 12.5 (≈ 20.5 µM) | > 200
Cc1oc(-c2ccccc2)nc1CCCc1nc2cc(C[C@H](Oc3ccc(I)cc3)C(=O)O)ccc2o1 | 12.5 (≈ 20.5 µM) | 1.56 (≈ 2.56 µM) | 1.56 (≈ 2.56 µM) | 6.25 (≈ 10.3 µM) | > 200
Cc1oc(-c2ccccc2)nc1CCCc1nc2cc(C[C@H](Oc3ccc(C(F)(F)F)cc3)C(=O)O)ccc2o1 | 12.5 (≈ 22.7 µM) | 1.56 (≈ 2.83 µM) | 1.56 (≈ 2.83 µM) | 6.25 (≈ 11.4 µM) | > 200
Cc1oc(-c2ccccc2)nc1CCCc1nc2cc(C[C@H](Oc3ccc(C#N)cc3)C(=O)O)ccc2o1 | 200 (≈ 394 µM) | 50 (≈ 98.5 µM) | 50 (≈ 98.5 µM) | 50 (≈ 98.5 µM) | > 200
CC(=O)c1ccc(O[C@@H](Cc2ccc3oc(CCCc4nc(-c5ccccc5)oc4C)nc3c2)C(=O)O)cc1 | > 200 | 100 (≈ 191 µM) | 100 (≈ 191 µM) | > 200 | > 200
Cc1ccc(O[C@@H](Cc2ccc3oc(CCCc4nc(-c5ccccc5)oc4C)nc3c2)C(=O)O)cc1 | 50 (≈ 101 µM) | 25 (≈ 50.3 µM) | 12.5 (≈ 25.2 µM) | 50 (≈ 101 µM) | > 200
